Laboratory results taken from ChEMBL document CHEMBL4184251, “Potentiation of the activity of β-lactam antibiotics by farnesol and its derivatives” (Bioorg Med Chem Lett, 2018).
Converted amounts (≈) assume the structure as drawn.

Columns and labels:
Staphylococcus aureus [1] = experiment: Potentiation of oxacillin-induced antimicrobial activity against methicillin-resistant Staphylococcus aureus NRS70 at 256 ug/ml relative to oxacillin alone; type: functional
Staphylococcus aureus [2] = experiment: Potentiation of oxacillin-induced antimicrobial activity against methicillin-resistant Staphylococcus aureus NRS100 at 256 ug/ml relative to oxacillin alone; type: functional
Staphylococcus aureus [3] = experiment: Potentiation of ampicillin-induced antimicrobial activity against methicillin-resistant Staphylococcus aureus NRS123 at 256 ug/ml (reference value: ampicillin alone MIC = 12 ug/ml); type: functional
Staphylococcus aureus [4] = experiment: Potentiation of oxacillin-induced antimicrobial activity against methicillin-susceptible Staphylococcus aureus ATCC 29213 at 256 ug/ml (reference value: oxacillin alone MIC = 0.4 ug/ml); type: functional
[5] = Solubility in aqueous solution; type: physicochemical; conditions: buffer
Staphylococcus aureus [6] = experiment: Potentiation of ampicillin-induced antimicrobial activity against methicillin-susceptible Staphylococcus aureus ATCC 29213 at 256 ug/ml (reference value: ampicillin alone MIC = 0.5 ug/ml); type: functional
Staphylococcus aureus [7] = experiment: Potentiation of oxacillin-induced antimicrobial activity against methicillin-resistant Staphylococcus aureus NRS123 at 256 ug/ml (reference value: oxacillin alone MIC = 24 ug/ml); type: functional
Staphylococcus aureus [8] = experiment: Antimicrobial activity against methicillin-resistant Staphylococcus aureus NRS100 by micro-dilution method; type: functional
Procedure, shortened: (§1)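 Broth microdilution MIC in cation-adjusted Mueller-Hinton II medium supplemented with 1% Tween-80 (CAMHB-T), needed to disperse the farnesol-type compounds. Compounds tested from 2 to 2048 μg/mL.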

Staphylococcus aureus [9] = experiment: Antimicrobial activity against methicillin-resistant Staphylococcus aureus NRS70 by micro-dilution method; type: functional; procedure, shortened: as §1
Staphylococcus aureus [10] = experiment: Potentiation of oxacillin-induced antimicrobial activity against methicillin-resistant Staphylococcus aureus NRS123 at 256 ug/ml relative to oxacillin alone; type: functional
Staphylococcus aureus [11] = experiment: Potentiation of ampicillin-induced antimicrobial activity against methicillin-resistant Staphylococcus aureus NRS70 at 256 ug/ml relative to ampicillin alone; type: functional
Staphylococcus aureus [12] = experiment: Antimicrobial activity against methicillin-susceptible Staphylococcus aureus ATCC 29213 by micro-dilution method; type: functional; procedure, shortened: as §1
Staphylococcus aureus [13] = experiment: Potentiation of oxacillin-induced antimicrobial activity against methicillin-resistant Staphylococcus aureus NRS70 at 256 ug/ml (reference value: oxacillin alone MIC = 32 ug/ml); type: functional
Staphylococcus aureus [14] = experiment: Potentiation of oxacillin-induced antimicrobial activity against methicillin-susceptible Staphylococcus aureus ATCC 29213 at 256 ug/ml relative to oxacillin alone; type: functional
Staphylococcus aureus [15] = experiment: Potentiation of oxacillin-induced antimicrobial activity against methicillin-resistant Staphylococcus aureus NRS100 at 256 ug/ml (reference value: oxacillin alone MIC = >256 ug/ml); type: functional
Staphylococcus aureus [16] = experiment: Potentiation of ampicillin-induced antimicrobial activity against methicillin-resistant Staphylococcus aureus NRS100 at 256 ug/ml (reference value: ampicillin alone MIC = 16 ug/ml); type: functional
Staphylococcus aureus [17] = experiment: Potentiation of oxacillin-induced antimicrobial activity against methicillin-resistant Staphylococcus aureus NRS70 at 256 ug/ml by checkerboard assay; type: functional
Procedure, shortened: (§2)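 Checkerboard combination of oxacillin with the farnesol-type compound. Synergy scored by the fractional inhibitory concentration index (FICI).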

Staphylococcus aureus [18] = experiment: Potentiation of ampicillin-induced antimicrobial activity against methicillin-resistant Staphylococcus aureus NRS123 at 256 ug/ml relative to ampicillin alone; type: functional
Staphylococcus aureus [19] = experiment: Antimicrobial activity against methicillin-resistant Staphylococcus aureus NRS123 by micro-dilution method; type: functional; procedure, shortened: as §1
Staphylococcus aureus [20] = experiment: Potentiation of ampicillin-induced antimicrobial activity against methicillin-resistant Staphylococcus aureus NRS70 at 256 ug/ml (reference value: ampicillin alone MIC = 16 ug/ml); type: functional
Staphylococcus aureus [21] = experiment: Potentiation of oxacillin-induced antimicrobial activity against methicillin-resistant Staphylococcus aureus NRS100 at 256 ug/ml by checkerboard assay; type: functional; procedure, shortened: as §2
Staphylococcus aureus [22] = experiment: Potentiation of ampicillin-induced antimicrobial activity against methicillin-susceptible Staphylococcus aureus ATCC 29213 at 256 ug/ml relative to ampicillin alone; type: functional
Staphylococcus aureus [23] = experiment: Potentiation of ampicillin-induced antimicrobial activity against methicillin-resistant Staphylococcus aureus NRS100 at 256 ug/ml relative to ampicillin alone; type: functional
Staphylococcus aureus [24] = experiment: Potentiation of ampicillin-induced antimicrobial activity against methicillin-resistant Staphylococcus aureus NRS70 relative to untreated ampicillin alone; type: functional
Staphylococcus aureus [25] = experiment: Potentiation of oxacillin-induced antimicrobial activity against methicillin-resistant Staphylococcus aureus NRS123 at 1000 ug/ml relative to oxacillin alone; type: functional
Staphylococcus aureus [26] = experiment: Potentiation of ampicillin-induced antimicrobial activity against methicillin-susceptible Staphylococcus aureus ATCC 29213 at 1000 ug/ml relative to ampicillin alone; type: functional
Staphylococcus aureus [27] = experiment: Potentiation of oxacillin-induced antimicrobial activity against methicillin-resistant Staphylococcus aureus NRS70 at 1000 ug/ml relative to oxacillin alone; type: functional
Staphylococcus aureus [28] = experiment: Potentiation of ampicillin-induced antimicrobial activity against methicillin-resistant Staphylococcus aureus NRS123 at 1000 ug/ml (reference value: ampicillin alone MIC = 12 ug/ml); type: functional
Staphylococcus aureus [29] = experiment: Potentiation of ampicillin-induced antimicrobial activity against methicillin-resistant Staphylococcus aureus NRS100 at 1000 ug/ml relative to ampicillin alone; type: functional
Staphylococcus aureus [30] = experiment: Potentiation of oxacillin-induced antimicrobial activity against methicillin-resistant Staphylococcus aureus NRS70 at 1000 ug/ml by checkerboard assay; type: functional; procedure, shortened: as §2
Staphylococcus aureus [31] = experiment: Potentiation of oxacillin-induced antimicrobial activity against methicillin-resistant Staphylococcus aureus NRS100 at 1000 ug/ml relative to oxacillin alone; type: functional
Staphylococcus aureus [32] = experiment: Potentiation of ampicillin-induced antimicrobial activity against methicillin-resistant Staphylococcus aureus NRS70 at 1000 ug/ml (reference value: ampicillin alone MIC = 16 ug/ml); type: functional
Staphylococcus aureus [33] = experiment: Potentiation of ampicillin-induced antimicrobial activity against methicillin-susceptible Staphylococcus aureus ATCC 29213 at 1000 ug/ml (reference value: ampicillin alone MIC = 0.5 ug/ml); type: functional
Staphylococcus aureus [34] = experiment: Potentiation of oxacillin-induced antimicrobial activity against methicillin-susceptible Staphylococcus aureus ATCC 29213 at 1000 ug/ml (reference value: oxacillin alone MIC = 0.4 ug/ml); type: functional
Staphylococcus aureus [35] = experiment: Potentiation of oxacillin-induced antimicrobial activity against methicillin-resistant Staphylococcus aureus NRS100 relative to untreated oxacillin alone; type: functional
Staphylococcus aureus [36] = experiment: Potentiation of oxacillin-induced antimicrobial activity against methicillin-resistant Staphylococcus aureus NRS70 relative to untreated oxacillin alone; type: functional
Staphylococcus aureus [37] = experiment: Potentiation of oxacillin-induced antimicrobial activity against methicillin-susceptible Staphylococcus aureus ATCC 29213 at 1000 ug/ml relative to oxacillin alone; type: functional
Staphylococcus aureus [38] = experiment: Potentiation of oxacillin-induced antimicrobial activity against methicillin-resistant Staphylococcus aureus NRS123 at 1000 ug/ml (reference value: oxacillin alone MIC = 24 ug/ml); type: functional
Staphylococcus aureus [39] = experiment: Potentiation of ampicillin-induced antimicrobial activity against methicillin-resistant Staphylococcus aureus NRS100 relative to untreated ampicillin alone; type: functional
Staphylococcus aureus [40] = experiment: Potentiation of ampicillin-induced antimicrobial activity against methicillin-resistant Staphylococcus aureus NRS100 at 1000 ug/ml (reference value: ampicillin alone MIC = 16 ug/ml); type: functional
Staphylococcus aureus [41] = experiment: Potentiation of oxacillin-induced antimicrobial activity against methicillin-resistant Staphylococcus aureus NRS100 at 1000 ug/ml (reference value: oxacillin alone MIC = >256 ug/ml); type: functional
Staphylococcus aureus [42] = experiment: Potentiation of oxacillin-induced antimicrobial activity against methicillin-resistant Staphylococcus aureus NRS70 at 1000 ug/ml (reference value: oxacillin alone MIC = 32 ug/ml); type: functional
Staphylococcus aureus [43] = experiment: Potentiation of oxacillin-induced antimicrobial activity against methicillin-resistant Staphylococcus aureus NRS100 at 1000 ug/ml by checkerboard assay; type: functional; procedure, shortened: as §2
Staphylococcus aureus [44] = experiment: Potentiation of ampicillin-induced antimicrobial activity against methicillin-resistant Staphylococcus aureus NRS123 at 1000 ug/ml relative to ampicillin alone; type: functional
Staphylococcus aureus [45] = experiment: Potentiation of ampicillin-induced antimicrobial activity against methicillin-resistant Staphylococcus aureus NRS70 at 1000 ug/ml relative to ampicillin alone; type: functional

Question: Which “fold change (FC)” value (Staphylococcus aureus [1]) does the source give for `CC(C)=CCC/C(C)=C/CC/C(C)=C/CNP(O)(O)=S` here?
Answer: The value was 32.

Question: And the “fold change (FC)” value (Staphylococcus aureus [2])?
Answer: The value was >128.

Question: And the MIC (Staphylococcus aureus [3])?
Answer: The MIC was 8 µg/mL.

Question: What about the MIC (Staphylococcus aureus [4]) of the same molecule?
Answer: Its MIC is 0.4 µg/mL.

Question: And the solubility [5]?
Answer: The solubility was “Soluble”.

Question: What about the MIC (Staphylococcus aureus [6]) of the same molecule?
Answer: The MIC was 0.5 µg/mL.

Question: And the MIC (Staphylococcus aureus [7])?
Answer: The MIC was 16 µg/mL.

Question: What about the MIC (Staphylococcus aureus [8]) of the same molecule?
Answer: The MIC was 512 µg/mL (≈ 1.61 mM).

Question: And the MIC (Staphylococcus aureus [9])?
Answer: The MIC was 512 µg/mL (≈ 1.61 mM).

Question: What about the “fold change (FC)” value (Staphylococcus aureus [10]) of the same molecule?
Answer: Its value is 1.5.

Question: What about the “fold change (FC)” value (Staphylococcus aureus [11]) of the same molecule?
Answer: The value was 2.7.

Question: And the MIC (Staphylococcus aureus [12])?
Answer: Its MIC is 512 µg/mL (≈ 1.61 mM).

Question: And the MIC (Staphylococcus aureus [13])?
Answer: Its MIC is 1 µg/mL.

Question: What about the “fold change (FC)” value (Staphylococcus aureus [14]) of the same molecule?
Answer: Its value is 1.

Question: And the MIC (Staphylococcus aureus [15])?
Answer: Its MIC is 2 µg/mL.

Question: And the MIC (Staphylococcus aureus [16])?
Answer: Its MIC is 3 µg/mL.

Question: What about the “fractional inhibitory concentration index (FICI)” value (Staphylococcus aureus [17]) of the same molecule?
Answer: The value was 0.53 - 1.13.

Question: What about the “fold change (FC)” value (Staphylococcus aureus [18]) of the same molecule?
Answer: Its value is 1.5.

Question: And the MIC (Staphylococcus aureus [19])?
Answer: Its MIC is 512 µg/mL (≈ 1.61 mM).

Question: What about the MIC (Staphylococcus aureus [20]) of the same molecule?
Answer: Its MIC is 6 µg/mL.

Question: What about the “fractional inhibitory concentration index (FICI)” value (Staphylococcus aureus [21]) of the same molecule?
Answer: Its value is 0.53 - 1.13.

Question: What about the “fold change (FC)” value (Staphylococcus aureus [22]) of the same molecule?
Answer: The value was 1.

Question: What about the “fold change (FC)” value (Staphylococcus aureus [23]) of the same molecule?
Answer: The value was 5.3.

Question: With `CC(C)=CCC/C(C)=C/CC/C(C)=C/CO` [FARNESOL] as the molecule, how does the “fold change (FC)” value (Staphylococcus aureus [24]) read?
Answer: Its value is 256.

Question: What about the “fold change (FC)” value (Staphylococcus aureus [25]) of the same molecule?
Answer: Its value is 12.

Question: And the “fold change (FC)” value (Staphylococcus aureus [26])?
Answer: The value was 1.

Question: And the “fold change (FC)” value (Staphylococcus aureus [27])?
Answer: The value was 2.7.

Question: What about the MIC (Staphylococcus aureus [28]) of the same molecule?
Answer: Its MIC is 3 µg/mL.

Question: And the “fold change (FC)” value (Staphylococcus aureus [29])?
Answer: The value was 4.

Question: And the “fractional inhibitory concentration index (FICI)” value (Staphylococcus aureus [30])?
Answer: The value was 0.53 - 1.13.

Question: And the MIC (Staphylococcus aureus [8])?
Answer: Its MIC is 2050 µg/mL (≈ 9.21 mM).

Question: And the “fold change (FC)” value (Staphylococcus aureus [31])?
Answer: The value was >32.

Question: And the MIC (Staphylococcus aureus [32])?
Answer: Its MIC is 4 µg/mL.

Question: And the MIC (Staphylococcus aureus [9])?
Answer: The MIC was 2050 µg/mL (≈ 9.21 mM).

Question: What about the MIC (Staphylococcus aureus [33]) of the same molecule?
Answer: The MIC was 0.5 µg/mL.

Question: What about the MIC (Staphylococcus aureus [34]) of the same molecule?
Answer: The MIC was 0.5 µg/mL.

Question: And the MIC (Staphylococcus aureus [12])?
Answer: Its MIC is 2050 µg/mL (≈ 9.21 mM).

Question: What about the “fold change (FC)” value (Staphylococcus aureus [35]) of the same molecule?
Answer: The value was >64.

Question: And the “fold change (FC)” value (Staphylococcus aureus [36])?
Answer: Its value is 96.

Question: And the “fold change (FC)” value (Staphylococcus aureus [37])?
Answer: The value was 0.8.

Question: What about the MIC (Staphylococcus aureus [38]) of the same molecule?
Answer: Its MIC is 2 µg/mL.

Question: And the “fold change (FC)” value (Staphylococcus aureus [39])?
Answer: Its value is 24.

Question: What about the MIC (Staphylococcus aureus [40]) of the same molecule?
Answer: Its MIC is 4 µg/mL.

Question: What about the MIC (Staphylococcus aureus [41]) of the same molecule?
Answer: The MIC was 8 µg/mL.

Question: What about the MIC (Staphylococcus aureus [42]) of the same molecule?
Answer: Its MIC is 12 µg/mL.

Question: What about the “fractional inhibitory concentration index (FICI)” value (Staphylococcus aureus [43]) of the same molecule?
Answer: The value was 0.53 - 1.13.

Question: And the “fold change (FC)” value (Staphylococcus aureus [44])?
Answer: Its value is 4.

Question: What about the MIC (Staphylococcus aureus [19]) of the same molecule?
Answer: The MIC was 2050 µg/mL (≈ 9.21 mM).

Question: And the “fold change (FC)” value (Staphylococcus aureus [45])?
Answer: Its value is 4.
